Source: PubChem
Rows were chosen to be rich in hits. Some 2.5% of all compounds tested hit in one or more screens of this group.
GSTO1 inh: blocks human GSTO1 in RBBP9 counter-screen; inhibition, % at 5.96 µM; P78417; 300,000 tested, 1.1% active; recombinant GSTO1, activity-based probe fluorescence polarization;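 active = inhibition above the campaign mean inhibition plus 3 SD, cut at about 35% in these data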;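 also: 0% = GSTO1-1 with DMSO and 100% = wells lacking GSTO1-1 enzyme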
Target sequence (P78417 whole entry, looked up): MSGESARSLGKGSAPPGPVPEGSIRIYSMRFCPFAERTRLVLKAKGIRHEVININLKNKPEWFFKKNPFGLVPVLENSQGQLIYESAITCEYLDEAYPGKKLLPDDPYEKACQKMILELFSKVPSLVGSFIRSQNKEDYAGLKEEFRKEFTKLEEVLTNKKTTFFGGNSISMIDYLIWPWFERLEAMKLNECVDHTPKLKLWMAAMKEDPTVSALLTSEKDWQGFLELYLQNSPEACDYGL
PRMT1 inh: blocks human protein arginine methyltransferase 1; Q99873; recombinant PRMT1, activity-based probe fluorescence polarization; inhibition, % at 2.79 µM; 370,000 tested, 1.3% active; AID 652257;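 active = inhibition above about 21% made by adding two undisclosed values, limit read from the data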
CTSL1 counter: counter-screen for PFM18AAP inhibitors: inhibitors of F. hepatica cathepsin L1; AID 1906; recombinant F. hepatica cathepsin L1, Z-Leu-Arg-MCA fluorescence; 300,000 tested, 0.49% active; inhibition, % at 5.96 µM;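 active = inhibition above the mean of all tested compounds plus 3 SD, set per screening campaign, cut at about 17% in these data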;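 also: 0% = plate median of test compound wells and 100% = 1 µM Z-Phe-Ala-diazomethylketone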
PAD4 FP inh: PAD4 (human) enzyme inhibition | 330,000 tested, 0.41% active | recombinant PAD4, RCA probe fluorescence polarization | Q9UM07 | inhibition, % at 6.36 µM;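 active = percent inhibition above a cutoff equal to the mean of all tested compounds plus 3 SD, cut at about 15% in these data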;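 also: 0% = PAD4 with RCA probe and DMSO and 100% = probe without PAD4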
TDP2 absorb: blocks human TDP2 phosphodiesterase activity; O95551; recombinant TDP2, T5PNP hydrolysis, p-nitrophenol absorbance 415 nm; inhibition, % at 12.8 µM; 370,000 tested, 0.34% active;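 active = inhibition above the mean of all tested compounds plus 3 SD, set per campaign, cut at about 25% in these data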;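 also: 0% = DMSO with enzyme and 100% = buffer with substrate but no TDP2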
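Test system: human TDP2 enzyme; Input: 120 nM TDP2 per well; Buffer or medium: Mg2+-containing Tris-HCl buffer, pH 7.5; Reagent: 5 mM T5PNP; Dosing: 12.8 µM single point, 1% DMSO; Incubation: reaction 2 h, 37 °C; Detection: p-Nitrophenol epi absorbance; Read-out: % inhibition relative to enzyme-containing and enzyme-free wells; Replicates: single well per compound.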
GSTO1 inh conf: confirmation of human GSTO1 inhibitors | shares compounds with GSTO1 inh | AID 2176 | inhibition, % at 5.96 µM | 2,400 tested, 54% active | recombinant GSTO1, probe fluorescence polarization;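 active = inhibition above the primary screen's cutoff, its mean inhibition plus 3 SD, cut at about 35% in these data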;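 also: loss of polarization as inhibitors block binding of rhodamine sulfonate ester activity probe; 0% = GSTO1 with DMSO and 100% = wells lacking GSTO1 enzyme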
GSTO1 ABPP inh: inhibitors of recombinant human GSTO1; gel ABPP SE-Rh probe fluorescence; shares compounds with GSTO1 inh; AID 463110; 130 tested, 30% active; inhibition, % at 1 µM;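 active = inhibition of the enzyme GSTO1 above about 75%, limit read from the data; inactive = inhibition below that limit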
Starred values were filed as active, the others as inactive; . = not tested or not shown.

SMILES	GSTO1 inh	PRMT1 inh	CTSL1 counter	PAD4 FP inh	TDP2 absorb	GSTO1 inh conf	others
O=C1C(NS(=O)(=O)c2ccc(Br)cc2)=C(N2CCCCC2)C(=O)c2ccccc21	42*	3	-1	-15	-8	12
CCCCNS(=O)(=O)CC1NCc2ccc(C)cc21 (stereo unspecified)	.	3	.	.	7	.
COc1ccc(CN=Cc2[nH]c3ccc(Br)c(Cl)c3c2O)cc1	52*	4	7	-20	15	2
Cc1c(O)cc2c(c1O)C(=O)CC(c1ccc(O)cc1)O2 (stereo unspecified)	51*	2	0	-1	-2	10
COc1cc(/C=C2\SC(=Nc3ccccc3)N(CCc3c[nH]c4ccccc34)C2=O)ccc1OC(C)C(=O)O (stereo unspecified)	-10	4	4	12	-6	.
COc1ccc2c3c(cccc13)N(C)N=C2C	70*	48*	0	10	10	64*
C=CCN1[C@@H](Cc2ccccc2)COc2cccc(F)c2S1(=O)=O	.	-3	.	.	-6	.
CC(/C=C1\SC(=S)N(NS(=O)(=O)c2ccccc2)C1=O)=C\c1ccccc1	40*	3	7	0	-9	32
COc1ccccc1N(O)C1CC(=O)N(c2ccc(F)cc2)C1=O (stereo unspecified)	57*	31*	1	-20	10	3
O=C(O)/C=C\C(=O)Nc1ccc(N2CCN(c3cccc(Cl)c3)CC2)cc1	45*	6	2	3	-3	7
COC(=O)[C@H]1C[C@@]2(C#N)c3ccccc3N(C(=O)OC(C)(C)C)[C@H]2N1C(=O)OC(C)(C)C	.	-1	.	.	-3	.
CC[C@H](C(=O)Nc1ccccc1N1CCCC1)c1ccccc1	.	-3	.	.	4	.
Cc1nnc(N/N=C/c2c(O)n(-c3cccc(C(F)(F)F)c3)c(=O)c3ccccc23)[nH]c1=O	39*	-4	2	-3	-10	19
Cc1nc(NC2CCCC2)c2nnn(Cc3ccccc3)c2n1	.	-5	.	.	-9	.
O=C(O)CC1S/C(=N/N=C/C=C/c2ccccc2[N+](=O)[O-])NC1=O (stereo unspecified)	-2	1	1	0	-16	.
COC(=O)c1ccccc1NCc1cc(=O)oc2cc(O)c(O)cc12	43*	6	7	9	1	10
CC(=O)Nc1ccc(S(=O)(=O)NCCC(=O)Nc2ccc(C)c(Cl)c2)cc1	0	1	2	-3	8	.
COc1ccc(N(C(C)=O)S(=O)(=O)c2cc(OC)ccc2OC)cc1	1	2	-4	1	4	.
CCc1ccc(NC(=O)Cn2c3[n+](c4c(F)c(F)ccc42)CCCCC3)cc1	77*	0	2	-3	0	89*
O=C(CCc1ccccc1)N[C@H]1[C@H](OC(=O)c2cnccn2)CCC[C@]12C(=O)N(Cc1ccccc1)c1ccccc12	.	1	.	.	-6	.
CCc1cc(C(=O)N=Nc2c(O)[nH]c3c(Br)cc(Br)cc23)c2ccccc2n1	75*	0	-1	-12	6	20
Cc1nn(-c2ccc(Cl)cc2)c2[nH]c(CCl)cc(=O)c12	97*	-2	3	-1	-14	98*	GSTO1 ABPP inh=72
CCCC(=O)N1CCC[C@]2(CC[C@H](CCC#N)O2)C1	.	0	.	.	5	.
N#CC1=C(N)Oc2n[nH]c(-c3cccnc3)c2C1c1ccc([N+](=O)[O-])o1 (stereo unspecified)	42*	6	-2	-14	17	26
COc1ccc2c(c1)CCCN2C(=O)C1CCCN(S(=O)(=O)c2ccc(C(C)(C)C)cc2)C1 (stereo unspecified)	.	5	.	.	-2	.
O=C(Cc1ccsc1)NNC(=O)c1ccccc1O	38*	1	2	8	1	6
CCCNC(=O)COC(=O)c1c2c(nc3ccccc13)CCC2	47*	3	-5	5	4	2
COc1ccccc1/C=N/Nc1nncc2ccccc12	5	-3	3	2	12	.
COC(=O)c1ccc(C2/C(=C(/O)c3ccc(OC)cc3)C(=O)C(=O)N2Cc2ccco2)cc1 (stereo unspecified)	-6	2	3	-3	3	.
CCN1CCN(C2=C(NS(=O)(=O)c3ccc(NC(C)=O)cc3)C(=O)c3ccccc3C2=O)CC1	50*	8	15	-6	20	15
